Results reported in paper PMC9116722 (Cancer chemotherapy and pharmacology, 2022).
Blank lines part the entries; values can stand above or below the compound they belong to.

What was measured:
[1] = Non-compartmental pharmacokinetics; assay type: in vivo, human
How it was run: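 Patients took oral drug twice daily, continuously, at 50–500 mg BID. Plasma parent drug and active metabolite M8 were measured by a validated assay. Parameters were derived non-compartmentally on day 1 and reported as geometric mean (SD). Accumulation indices for Cmax and AUC0–8 were compared with theoretical values from D1 half-lives. Dose proportionality was tested on day-1 Cmax and AUC0-inf (95% CI of coefficient including 1).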

[2] = phase 3 maintenance trials ref 25-27; cited from earlier work
sporadic ovarian cancer = sporadic ovarian cancer ref 43; cited from earlier work
[3] = metabolite M8, geometric mean (SD)

M8/ABT-888 metabolic ratio, AUC0-inf ([1]; day 1): 0.21 (1.9)
M8/ABT-888 metabolic ratio, Cmax ([1]; day 1): 0.11 (1.8)
theoretical accumulation index ([1]; metabolite M8, from D1 half-lives, geometric mean (SD)): 1.51 (1.25)
accumulation index for AUC0–8 [1, 3]: 1.59 (1.41)
accumulation index for Cmax [1, 3]: 1.51 (1.34)
SMILES: CC1(c2nc3c(C(N)=O)cccc3[nH]2)CCC(=O)N1 (stereo not drawn) [M8]

SMILES: NC(=O)c1cccc2cn(-c3ccc([C@@H]4CCCNC4)cc3)nc12 [niraparib]
grade 3 or 4 anemia [2]: 25%

SMILES: CNCc1ccc(-c2[nH]c3cc(F)cc4c3c2CCNC4=O)cc1 [rucaparib]
grade 3 or 4 anemia [2]: 19%

SMILES: O=C(c1cc(Cc2n[nH]c(=O)c3ccccc23)ccc1F)N1CCN(C(=O)C2CC2)CC1 [olaparib]
grade 3 or 4 anemia [2]: 19%
patients with objective responses (sporadic ovarian cancer): 24%
